A word on the inhibition: it is the percentage by which the read-out fell short of the control. By IC50 is commonly meant the concentration that inhibits the measured activity by half.

Assay [1] concerns Leishmania major. Nature of the assay: Antileishmanial activity against promastigote form of Leishmania major at 100 uM after 72 hrs by MTT assay. It is filed as functional. In outline: (§1)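 Log-phase promastigotes grown at 25 °C in phenol-red-free D-MEM/F-12 with 10% heat-inactivated FBS, washed in PBS, seeded at 2.5×10⁶/mL (100 µL/well). Compounds in triplicate wells, 72 h at 25 °C; amphotericin B standard. MTT (5 mg/mL stock) 3 h, stopped with 50% isopropanol/10% SDS, OD570 minus 690. Percent inhibition vs control; mean ± SEM of three independent experiments.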
(Tetrazolium dyes change colour on reduction, which living cells bring about.)

In assay [2] the test system is Leishmania major. Put plainly: Antileishmanial activity against promastigote form of Leishmania major at 10 uM after 72 hrs by MTT assay. The class given is functional. In outline: as §1
Assay [3] concerns Leishmania major. Nature of the assay: Antileishmanial activity against promastigote form of Leishmania major at 1 uM after 72 hrs by MTT assay. The class given is functional. The method, boiled down: as §1
Assay [4] has as its system Leishmania major. Nature of the assay: Antileishmanial activity against promastigote form of Leishmania major at 0.1 uM after 72 hrs by MTT assay. It is filed as functional. In outline:
as §1

Assay [5] has as its target Acetylcholinesterase (Electrophorus electricus, UniProt O42275). Put plainly: Inhibition of electric eel acetylcholinesterase using acetylthiocholine iodide as substrate preincubated for 10 mins before substrate addition after 15 mins by Ellman's method.
The target in assay [6] is Cholinesterase (Homo sapiens, UniProt P06276). Nature of the assay: Inhibition of human BChE using butyrylthiocholine iodide as substrate preincubated for 10 mins before substrate addition after 15 mins by Ellman's method. In outline:
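Ellman assay in 50 mM Tris-HCl, 0.1 M NaCl, 0.02 M MgCl2, pH 8.0, with DMSO at 1% final. hBChE (3.4 U/mg) is preincubated with compound for 10 min at 25 °C. Blanks lack enzyme or substrate. IC50 from linear regression.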

The target of assay [7] is Intestinal-type alkaline phosphatase (Bos taurus, UniProt P19111). Nature of the assay: Inhibition of calf intestinal alkaline phosphatase using p-nitrophenyl phosphate as substrate preincubated for 10 mins before substrate addition after 30 mins.
Sequence of Intestinal-type alkaline phosphatase (P19111 whole entry): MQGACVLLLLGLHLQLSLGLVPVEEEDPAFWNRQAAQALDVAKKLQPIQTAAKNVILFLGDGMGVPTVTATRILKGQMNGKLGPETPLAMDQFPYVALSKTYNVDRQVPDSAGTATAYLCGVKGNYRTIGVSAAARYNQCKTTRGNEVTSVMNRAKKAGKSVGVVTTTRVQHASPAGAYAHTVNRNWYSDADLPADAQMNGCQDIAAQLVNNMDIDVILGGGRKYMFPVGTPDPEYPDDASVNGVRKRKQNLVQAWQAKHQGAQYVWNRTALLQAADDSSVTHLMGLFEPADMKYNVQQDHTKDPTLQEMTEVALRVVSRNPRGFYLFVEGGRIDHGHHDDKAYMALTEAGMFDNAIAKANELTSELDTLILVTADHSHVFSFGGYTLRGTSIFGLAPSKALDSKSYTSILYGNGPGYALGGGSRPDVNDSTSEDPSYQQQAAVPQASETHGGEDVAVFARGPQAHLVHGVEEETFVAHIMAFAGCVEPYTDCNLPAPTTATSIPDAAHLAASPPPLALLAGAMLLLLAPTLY
The nature of assay [8]: Anticancer activity against Syrian golden hamster BHK21 cells at 100 uM after 48 hrs by SRB assay. It is filed as functional. The note with it: Mesocricetus auratus, BHK-21, 48 h; read-out: GI. In outline:
(§2)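 RPMI-1640 culture with 10% heat-inactivated FBS, 2 mM glutamine, 1 mM pyruvate and penicillin/streptomycin at 37 °C, 5% CO2. Cells per 96-well well: H157 10⁴, BHK-21 5×10⁴. After 24 h, monolayers were exposed to 100, 10, 1 or 0.1 µM compound for 48 h, with vincristine as standard. Cells were fixed in cold 50% TCA (4 °C, 1 h) and stained with 0.4% SRB in 1% acetic acid (30 min). Dye was dissolved in 10 mM Tris and read at A490 minus A630. Read-out was percent inhibition.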
Background: Sulforhodamine B stains cellular protein and so reports cell mass.

Assay [9] is described as follows: Anticancer activity against Syrian golden hamster BHK21 cells at 10 uM after 48 hrs by SRB assay. It is filed as functional. The following applies: Mesocricetus auratus, BHK-21, 48 h; read-out: GI. The method, boiled down:
as §2

Assay [10] is described as follows: Anticancer activity against Syrian golden hamster BHK21 cells at 1 uM after 48 hrs by SRB assay. The class given is functional. The following applies: Mesocricetus auratus, BHK-21, 48 h; read-out: GI. The method, boiled down: as §2
Assay [11] is described as follows: Anticancer activity against Syrian golden hamster BHK21 cells at 0.1 uM after 48 hrs by SRB assay. It is filed as functional. The note with it: Mesocricetus auratus, BHK-21, 48 h; read-out: GI. In outline:
as §2

Assay [12] concerns NCI-H157. Nature of the assay: Anticancer activity against human NCI-H157 cells at 100 uM after 48 hrs by SRB assay. The following applies: NCI-H157, 48 h, read-out: GI. It is filed as functional. The method, boiled down:
as §2

For assay [13], the system named is NCI-H157. Nature of the assay: Anticancer activity against human NCI-H157 cells at 10 uM after 48 hrs by SRB assay. It is filed as functional. The note with it: NCI-H157, 48 h, read-out: GI. The method, boiled down:
as §2

For assay [14], the system named is NCI-H157. Put plainly: Anticancer activity against human NCI-H157 cells at 1 uM after 48 hrs by SRB assay. The class given is functional. The following applies: NCI-H157, 48 h, read-out: GI. The method, boiled down:
as §2

Assay [15] deals with NCI-H157. Put plainly: Anticancer activity against human NCI-H157 cells at 0.1 uM after 48 hrs by SRB assay. It is filed as functional. The following applies: NCI-H157, 48 h, read-out: GI. In outline: as §2

Sequence of Acetylcholinesterase (O42275 whole entry): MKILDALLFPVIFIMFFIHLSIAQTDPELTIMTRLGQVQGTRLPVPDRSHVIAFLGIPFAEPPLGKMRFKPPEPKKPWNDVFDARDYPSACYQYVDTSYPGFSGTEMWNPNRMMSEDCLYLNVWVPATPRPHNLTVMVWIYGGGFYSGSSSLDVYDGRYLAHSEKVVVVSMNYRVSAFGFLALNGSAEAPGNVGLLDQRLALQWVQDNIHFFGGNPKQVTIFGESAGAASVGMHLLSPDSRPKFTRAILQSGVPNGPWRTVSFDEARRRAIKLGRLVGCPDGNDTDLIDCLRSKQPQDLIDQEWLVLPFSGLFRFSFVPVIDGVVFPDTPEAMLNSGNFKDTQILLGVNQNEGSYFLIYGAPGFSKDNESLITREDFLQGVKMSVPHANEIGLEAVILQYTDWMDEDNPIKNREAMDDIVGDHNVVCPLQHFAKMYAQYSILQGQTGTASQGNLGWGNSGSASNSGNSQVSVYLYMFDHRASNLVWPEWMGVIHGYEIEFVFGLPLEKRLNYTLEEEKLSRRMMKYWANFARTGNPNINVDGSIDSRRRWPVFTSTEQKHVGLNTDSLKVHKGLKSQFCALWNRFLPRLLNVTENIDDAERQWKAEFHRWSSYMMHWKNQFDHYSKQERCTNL
Sequence of Cholinesterase (P06276 whole entry): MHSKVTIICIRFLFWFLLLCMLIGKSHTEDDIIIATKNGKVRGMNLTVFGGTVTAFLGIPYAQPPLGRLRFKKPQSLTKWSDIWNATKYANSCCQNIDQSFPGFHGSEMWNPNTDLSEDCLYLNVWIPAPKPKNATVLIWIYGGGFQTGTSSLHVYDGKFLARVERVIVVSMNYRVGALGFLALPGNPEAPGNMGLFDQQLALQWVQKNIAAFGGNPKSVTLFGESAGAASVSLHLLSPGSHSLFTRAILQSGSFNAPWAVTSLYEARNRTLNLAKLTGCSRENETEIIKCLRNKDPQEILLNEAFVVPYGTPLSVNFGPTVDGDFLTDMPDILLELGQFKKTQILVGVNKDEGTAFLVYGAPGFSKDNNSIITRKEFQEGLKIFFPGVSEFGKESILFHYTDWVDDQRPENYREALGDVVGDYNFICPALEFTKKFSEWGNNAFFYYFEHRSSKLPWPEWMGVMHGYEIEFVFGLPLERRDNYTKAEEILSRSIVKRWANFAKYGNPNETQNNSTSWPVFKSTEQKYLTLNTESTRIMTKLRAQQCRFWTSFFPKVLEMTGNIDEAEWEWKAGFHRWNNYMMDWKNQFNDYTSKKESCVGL

`C[C@@H]1[C@H](O)[C@@H](C)/C=C/C=C/C=C/C=C/C=C/C=C/C=C/[C@H](O[C@@H]2O[C@H](C)[C@@H](O)[C@H](N)[C@@H]2O)C[C@@H]2O[C@](O)(C[C@@H](O)C[C@@H](O)[C@H](O)CC[C@@H](O)C[C@@H](O)CC(=O)O[C@H]1C)C[C@H](O)[C@H]2C(=O)O` [AMPHOTERICIN B] yielded an inhibition at 100 µM in assay [1] of 79.8%. The molecule also showed an inhibition at 10 µM in assay [2] of 76.3%. In assay [3], the inhibition at 1 µM came to 74.8%. Moreover, the inhibition at 0.1 µM in [4] was determined as 69.9%.

Turning to `Oc1ccc(OCc2nn3c(-c4ccncc4)nnc3s2)cc1`, the IC50 worked out at 15.6 µM in [5], 39.1 µM in assay [6] and 5.61 µM in assay [7]. Besides, the inhibition of growth at 100 µM in assay [8] was 60.5%; in assay [12] it was 63.7%. For the same molecule, the figures for the inhibition of growth at 10 µM in [9] and in [13] were 56.2% and 60.9%, respectively. The inhibition of growth at 1 µM in assay [10] stood at 53.7%; in [14], 56.3%. In addition, the inhibition of growth at 0.1 µM came out at 51.6% in [11] and 52.6% in assay [15]. For the same molecule, testing at 100 µM in [1] gave an inhibition of 48%. At 10 µM the inhibition in assay [2] was 45.3%. This molecule also had an inhibition at 1 µM in assay [3] of 41.9%. The same molecule showed an inhibition at 0.1 µM in [4] of 37.2%.

With `c1coc(-c2nn3c(-c4ccncc4)nnc3s2)c1`, the figures for the 50% inhibitory concentration (IC50) in assay [5], in assay [6] and in [7] were 12.4 µM, 61.6 µM and 3.24 µM, respectively. The inhibition of growth at 100 µM was found to be 50.9% in assay [8] and 67.9% in assay [12]. For the same molecule, the inhibition of growth at 10 µM in assay [9] was determined as 48.2%; in assay [13], 63.8%. Also, the results for the inhibition of growth at 1 µM in assay [10] and in assay [14] were 44.9% and 60.9%, respectively. The inhibition of growth at 0.1 µM in assay [11] turned out to be 41%; in assay [15] it was 56%. In assay [1], this molecule returned an inhibition at 100 µM of 81.2%. In addition, testing at 10 µM in assay [2] gave an inhibition of 77.2%. The molecule also came in with an inhibition at 1 µM in [3] of 75.8%. In [4], this molecule gave an inhibition at 0.1 µM of 71.5%.

Regarding `Fc1ccc(OCc2nn3c(-c4ccncc4)nnc3s2)cc1`, the figures for the IC50 in [5], in assay [6] and in assay [7] were 36.8 µM, 54.1 µM and 2.59 µM, respectively. For the same molecule, the inhibition of growth at 100 µM in assay [8] is 52.7%; in assay [12], 32%. Moreover, the inhibition of growth at 10 µM is 48.3% in [9] and 28.5% in [13]. Besides, the inhibition of growth at 1 µM was found to be 45.4% in assay [10] and 25.6% in assay [14]. For the same molecule, the inhibition of growth at 0.1 µM in [11] was 43.8%; in [15], 21.3%. Moreover, in assay [1], the inhibition at 100 µM was 53.8%. The same molecule had an inhibition at 10 µM in assay [2] of 51.4%. The inhibition at 1 µM in [3] turned out to be 49.1%. In [4], this molecule registered an inhibition at 0.1 µM of 46.7%.

As for `Fc1ccc(-c2nn3c(-c4ccncc4)nnc3s2)cc1Cl`, the IC50 in assay [5] is 30.2 µM; in assay [7] it was 2.01 µM. Moreover, the inhibition in [6] came to 14.4%. Moreover, the inhibition of growth at 100 µM was 51.4% in [8] and 53.7% in [12]. The values for the inhibition of growth at 10 µM in assay [9] and in assay [13] were 46.3% and 50.9%, respectively. The values for the inhibition of growth at 1 µM in assay [10] and in assay [14] were 43.6% and 46.6%, respectively. For the same molecule, the inhibition of growth at 0.1 µM in [11] is 40.9%; in assay [15] it was 43.6%. This molecule also displayed an inhibition at 100 µM in [1] of 56.7%. The same molecule had an inhibition at 10 µM in assay [2] of 54.3%. The inhibition at 1 µM in assay [3] came out at 51.6%. 0.1 µM produced 47.7% inhibition in [4].

Take `CCOc1ccc(Cc2nn3c(-c4ccncc4)nnc3s2)cc1`: the IC50 was 3.48 µM in [5], 32.1 µM in assay [6] and 6.17 µM in assay [7]. Besides, the inhibition of growth at 100 µM in assay [8] came out at 48.6%; in [12], 70.5%. Besides, the figures for the inhibition of growth at 10 µM in assay [9] and in assay [13] were 45.4% and 67.4%, respectively. Further, the inhibition of growth at 1 µM in assay [10] is 40.9%; in [14], 63.8%. In addition, the inhibition of growth at 0.1 µM is 38.2% in [11] and 60.2% in [15]. In [1], this molecule had an inhibition at 100 µM of 66.8%. In addition, 10 µM produced 63% inhibition in assay [2]. In assay [3], this molecule returned an inhibition at 1 µM of 60.8%. The molecule also displayed an inhibition at 0.1 µM in assay [4] of 56.4%.

These data come from ChEMBL document CHEMBL3232838, “Synthesis, crystal structure and biological evaluation of some novel 1,2,4-triazolo[3,4-b]-1,3,4-thiadiazoles and 1,2,4-triazolo[3,4-b]-1,3,4-thiadiazines” (Eur J Med Chem, 2014).
